Published values pooled from the literature.
CDK3: Cyclin-dependent kinase 3 (CDK3, Homo sapiens, UniProt Q00526)
CDK3 with cyclin E: Cyclin-dependent kinase 3, with cyclin E (CDK3, Homo sapiens, UniProt Q00526)

| SMILES | target | assay | conditions | endpoint | value |
| --- | --- | --- | --- | --- | --- |
| CC(C)(C)c1nc2c(s1)c1nc(N)ncc1c1ccc(NS(=O)(=O)c3c(F)cccc3F)c(F)c12 | Cyclin-dependent kinase 3, with cyclin C (CDK3, Homo sapiens, UniProt Q00526) | enzyme activity, inhibitor, radiometric | 1 µM | remaining activity | 97% |
| CN(C)c1ncnc(-c2ccc3nc(Nc4cc(CN5CCN(C(=O)CC(F)(F)F)CC5)ccn4)[nH]c3c2)c1Cl | CDK3 | cell-free assay, competition with immobilised ligand | 1 µM | remaining binding | 86% |
| CC(C)c1ccc(NC(=O)c2cccs2)c(-c2nc3ccccc3[nH]c2=O)c1 | CDK3 with cyclin E | enzyme activity, inhibitor | 1 µM | activity vs control | 109% |
| Cc1sc(C(=O)NC2COC2)cc1-n1cc(NC(=O)Nc2c(F)cccc2Cl)cn1 | CDK3 with cyclin E | enzyme activity, inhibitor | 10 µM | remaining activity | 91.2% |
| CC(C)(O)[C@H]1CC[C@H](Nc2ccc3ncc(-c4cccc(C(F)(F)F)c4)n3n2)CC1 | CDK3 with cyclin E | enzyme activity, inhibitor | 1 µM | remaining activity | 105% |
| N#CCCc1ccc2c(c1)-c1[nH]c3ccc([N+](=O)[O-])cc3c1CC(=O)N2 | CDK3 with cyclin E | cell-free assay | 0.5 µM | remaining signal | 39.7% |
| O=C(Nc1cnn(-c2csc(C(=O)NC3COC3)c2)c1)Nc1c(F)cccc1Cl | CDK3 with cyclin E | enzyme activity, inhibitor | 5 µM | remaining activity | 92.2% |
| O=C(CSc1nc2nccnc2c(=O)n1CCc1ccccc1)Nc1nccs1 | Cyclin-dependent kinase 3, with cyclin E1 (CDK3, Homo sapiens, UniProt Q00526) | enzyme activity, inhibitor | 10 µM | inhibition | -19% |
| Cc1ccc(NC(=O)c2ccc(C)c(C(F)(F)F)c2)cc1C#Cc1nn(C2CCC(O)CC2)c2ncnc(N)c12 (stereo not drawn) | CDK3 with cyclin E | cell-free assay | 10 µM | remaining signal | 93% |
| COc1cccc(CNC(=O)c2nc3scc(COCc4ccc(C(=O)O)cc4)c3c(=O)[nH]2)c1 | CDK3 | cell-free assay, competition with immobilised ligand | 1 µM | remaining binding | 100% |
| Cc1ccc(Nc2nccc(N(C)c3ccc4c(C)n(C)nc4c3)n2)cc1S(N)(=O)=O | CDK3 with cyclin E | enzyme activity, inhibitor | 0.3 µM | inhibition | -4% |
| NS(=O)(=O)c1cc(NC(=O)C2(c3ccccc3Cl)CC2)ccc1Oc1cccc(Cl)c1 | CDK3 | cell-free assay, competition with immobilised ligand | 1 µM | remaining binding | 90% |
| CNC(=O)c1cc(Oc2ccc(NC(=O)Nc3ccc(Cl)c(C(F)(F)F)c3)cc2)ccn1 | CDK3 with cyclin E | enzyme activity, inhibitor | 10 µM | inhibition | 0% |
| O=C1NC(=O)c2cc(Nc3ccc(F)cc3)c(Nc3ccc(F)cc3)cc21 | CDK3 with cyclin E | cell-free assay | 0.5 µM | remaining signal | 98.9% |
| Cc1nc(C2CCN(C(=O)c3ccc(OC(F)(F)F)cc3N)CC2)c2ncc(N3CCN(C)CC3)cc2n1 | CDK3 | cell-free assay, competition with immobilised ligand | 1 µM | remaining binding | 100% |
